Compound activity deposited in PubChem BioAssay by Broad Institute.
RAD54 inh: RAD54 (human) branch migration inhibition; AID 602329; inhibition, % at 10.4 µM; RAD54 Holliday junction branch migration, FAM/BHQ fluorescence; 360,000 tested, 0.14% active; Q92698;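 active = mean normalized replicate activity at least 40 and at least half of replicates scoring 40 or more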;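 note: inhibitors cause a drop in the FAM fluorescence signal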
Target sequence (Q92698 whole entry, looked up): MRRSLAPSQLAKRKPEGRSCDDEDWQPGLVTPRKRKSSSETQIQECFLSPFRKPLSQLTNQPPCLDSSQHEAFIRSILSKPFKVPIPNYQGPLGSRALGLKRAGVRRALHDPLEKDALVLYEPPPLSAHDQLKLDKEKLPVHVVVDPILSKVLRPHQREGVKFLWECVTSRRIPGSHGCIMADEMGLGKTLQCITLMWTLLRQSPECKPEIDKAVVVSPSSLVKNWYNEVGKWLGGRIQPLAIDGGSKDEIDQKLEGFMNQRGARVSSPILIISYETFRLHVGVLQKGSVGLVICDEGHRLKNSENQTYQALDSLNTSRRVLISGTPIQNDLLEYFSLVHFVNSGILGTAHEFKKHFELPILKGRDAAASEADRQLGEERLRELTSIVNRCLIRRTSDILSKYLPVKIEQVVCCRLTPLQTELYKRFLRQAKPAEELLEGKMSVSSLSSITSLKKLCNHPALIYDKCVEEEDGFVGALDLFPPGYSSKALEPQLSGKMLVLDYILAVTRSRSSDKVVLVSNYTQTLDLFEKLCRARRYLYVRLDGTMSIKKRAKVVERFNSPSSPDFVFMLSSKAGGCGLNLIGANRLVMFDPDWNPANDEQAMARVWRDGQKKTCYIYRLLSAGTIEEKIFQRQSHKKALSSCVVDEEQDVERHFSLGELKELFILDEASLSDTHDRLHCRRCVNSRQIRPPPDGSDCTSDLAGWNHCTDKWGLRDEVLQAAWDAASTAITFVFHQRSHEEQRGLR
Cneo AK release: causes C. neoformans cell lysis | adenylate kinase release luminescence, 4 h; normalised: neutral wells 0, clomiphene wells 100 | lysis activity, % at 15 µM | 360,000 tested, 0.2% active | AID 651654;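 active = mean lysis activity across replicates of at least 80%, whatever share of replicates individually reach that level; inactive = mean lysis activity below 80%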
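Material: C. neoformans cells; Schedule: 4 h static compound exposure, 37 °C, read 1 h post-reagent; Measured by: adenylate kinase release luminescence; Read-out: signal increase indicating cell lysis; Controls: Clomiphene as positive lysis control.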
PglD inh: blocks C. jejuni PglD acetyltransferase activity; 360,000 tested, 0.098% active; purified PglD enzyme, DTNB colorimetric CoA detection; inhibition, % at 12.5 µM; AID 602405; in the data active = inhibition above about 16%, passing the limit was not always enough
rRNA inh HTS: inhibitors of bacterial rRNA selective over humanized ribosomes | 350,000 tested, 1.6% active | E. coli WT GFP vs humanized-ribosome RFP mutants, fluorescence, 24 h; stronger effect = lower value; DMSO median 0, no signal -100 | GFP signal change (wild-type ribosome), % (concentration not given with the values) | AID 720706;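 active = significant combined selectivity score with lowered wild-type GFP, culture density cut under 30%, mutant RFP and density less affected; inactive = any of these conditions unmet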
RAD52 inh: blocks human RAD52 DNA annealing. recombinant RAD52 DNA annealing, FRET fluorescence. inhibition, % at 18.7 µM. 360,000 tested, 0.46% active;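 active = every replicate showing at least 50% inhibition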
Of the large screens only hits and unclear results are named; the others gave an inactive call; ! = not active in a repeat. Compounds with a hit are over-represented: about 1.9% of the library has one in this group of screens.

COc1ccc(Cc2c(-c3ccc(OC)c(OC)c3)nc3ccc(C)cn23)c(C)c1	rRNA inh HTS -32.5
COC(=O)C[C@H]1CC[C@H]2[C@@H](COc3ccc(NC(=O)CN(C)C)cc3C(=O)N2C)O1	none (no result: RAD54 inh, Cneo AK release, PglD inh, RAD52 inh)
CCN(CC)CCC(=O)N1C/C(=C/c2ccccc2)C(=O)/C(=C\c2ccccc2)C1	none (no result: RAD54 inh, Cneo AK release, PglD inh)
CS(=O)(=O)c1nc(-c2ccc(F)cc2)cc(C(F)(F)F)n1	rRNA inh HTS -34 (no result: RAD54 inh, Cneo AK release, PglD inh)
COc1cccc(-c2ccc([C@H]3[C@@H](CO)N4CCCCN(CC5CCOCC5)C[C@H]34)cc2)c1	none (no result: rRNA inh HTS)
CN(C)CCNC(=O)c1ccccc1-c1ccccc1	none (no result: rRNA inh HTS, RAD52 inh)
O=C(C[C@@H]1C[C@@H]2c3cc(NC(=O)NC4CCCCC4)ccc3O[C@@H]2[C@H](CO)O1)NCc1cccnc1	none
O=S(=O)(N[C@@H]1CC[C@@H](CCn2cc(-c3ccc(F)cc3)nn2)O[C@H]1CO)c1ccccc1F	none
ClC1(Cl)CC1CSc1nnc(-c2ccncc2)o1 (stereo not given)	rRNA inh HTS -19
C=CCc1cccc(/C=N/NC(=O)C(C)Nc2ccc(C)cc2)c1O (stereo not given)	rRNA inh HTS -32
COc1nc(Nc2nc3ccccc3c(=O)[nH]2)nc2ccc(C)cc12	none
FC(F)Oc1ccc(-n2cc(-c3ccc(Cl)cc3)[n+]3c2CCCCC3)cc1	rRNA inh HTS -47 (no result: RAD54 inh, Cneo AK release, PglD inh)
Cc1csc2c(N3CCN(C(=S)Nc4ccc(F)cc4F)CC3)ncnc12	rRNA inh HTS -26
CCN(Cc1ccccc1)S(=O)(=O)c1ccc(C(=O)N(CCCN(C)C)c2nc3c(F)cccc3s2)cc1	rRNA inh HTS -48
CCOc1cccc2sc(N(CCCN(C)C)C(=O)c3ccc(S(=O)(=O)N4CCCCCC4)cc3)nc12	rRNA inh HTS -24
CC1=C([N+](=O)[O-])C(c2ccccc2)C2=C(N1)c1ccccc1C2=O (stereo not given)	none (no result: rRNA inh HTS, RAD52 inh)
COc1ccc(NC(=O)Nc2cccc3c2O[C@H](CN(C)Cc2ccncc2)[C@@H](C)CN([C@H](C)CO)C3=O)cc1	none
CN1C(=O)N[C@@H]2c3ccccc3O[C@@]1(C)[C@@H]2COC(=O)c1ccccc1	Cneo AK release 96 (no result: rRNA inh HTS)
CN(Cc1ccno1)Cc1cn(C)nc1-c1ccc(Oc2ccccc2)cc1	rRNA inh HTS -34 (no result: RAD54 inh, Cneo AK release, PglD inh)
Cc1ccc(-c2ccc(C3[C@H]4CNC[C@@H]3N4S(=O)(=O)c3cccc(C)c3)cc2)cc1 (stereo not given in full)	RAD52 inh 54! (no result: RAD54 inh, Cneo AK release, PglD inh)
CC(=O)N1[C@@H]2c3cccc(=O)n3C[C@@H]2[C@@H](CO)[C@@H]1C(=O)NCc1ccccc1	none (no result: RAD54 inh, Cneo AK release, PglD inh, RAD52 inh)
CC1=C2[C@@H](c3ccccc3)OB(O)C[C@@H]2n2c(=O)n(-c3ccccc3)c(=O)n2C1	none (no result: rRNA inh HTS)
COc1c2ccoc2nc2c(OC)cccc12	rRNA inh HTS -21.9
CC(=O)n1c2c(c3ccccc31)OC(N)=C(C#N)C2c1ccc(C(C)C)cc1 (stereo not given)	rRNA inh HTS -15 (no result: RAD54 inh, Cneo AK release, PglD inh)
O=C(C[C@@H]1C=C[C@@H](NC(=O)C2CCC2)[C@@H](CO)O1)NCc1ccncc1	none
Nc1ncncc1-c1ccccc1Cl	none
C#CCOCCOCCOCCNc1nc(N2CCN(C(=O)[C@H](CCC(=O)O)n3cc(CN)nn3)CC2)nc(N2CCN(C(=O)[C@H](CCCCN)n3cc([C@@H](N)CC(N)=O)nn3)CC2)n1	none
CCC1=NN(C(=O)C(=O)Nc2ccc(OC)cc2)C(O)(C(F)(F)F)C1 (stereo not given)	rRNA inh HTS -23
O=S(=O)(Nc1cccc2ccccc12)c1cccc2nonc12	rRNA inh HTS -27
COc1ccc(N2C(=O)c3n[nH]c(C)c3C2c2ccc(F)cc2)cc1 (stereo not given)	rRNA inh HTS -32.4 (no result: RAD54 inh, Cneo AK release, PglD inh)
COc1cccc(S(=O)(=O)Nc2ccc3c(c2)[C@H]2C[C@H](CC(=O)NCc4cccc(F)c4)O[C@H](CO)[C@H]2O3)c1	none
COc1ccc(NC(=O)COc2ccc(/C=C/c3cc[n+](C)cc3)cc2OC)cc1	none (no result: RAD54 inh, Cneo AK release, PglD inh)
COc1ccc(CNC(=O)CN(C)S(=O)(=O)c2ccc(Br)s2)cc1	none
COc1ccc(C2c3c(ncn(CCCO)c3=N)Oc3ccc4ccccc4c32)cc1OC (stereo not given)	none
O=C(Nc1ccc(Cl)cc1)N(Cc1cccs1)Cc1cccs1	none (no result: rRNA inh HTS, RAD52 inh)
COCCNC(=S)Nc1ccc(Cl)c(Cl)c1	none (no result: RAD54 inh, Cneo AK release, PglD inh)
C[C@H]1CN([C@@H](C)CO)C(=O)c2cc(C#CCN(C)C)cnc2O[C@H]1CN(C)C(=O)Nc1cccc(F)c1	none
O=[N+]([O-])c1ccccc1NCc1c(O)ccc2ccccc12	rRNA inh HTS -22
Clc1ccccc1-c1nc2nc3ccccc3nc2n1-c1ccc2c(c1)OCO2	rRNA inh HTS -26
O=C(CSc1nc(NS(=O)(=O)c2ccccc2)cc(=O)[nH]1)Nc1ccc(F)cc1	PglD inh 25 (no result: rRNA inh HTS, RAD52 inh)
O=C(c1cc(COc2ccc3ncccc3c2)on1)N1CCCC1	rRNA inh HTS -24
C[C@H]1CC=CC[C@@H](c2ccc(F)cc2)NC(=O)[C@H](C)N(C)C(=O)c2ccccc2O1 (mixture of isomers)	none (no result: RAD54 inh, Cneo AK release, PglD inh, RAD52 inh)
C[C@@H]1CCCCO[C@@H](CN(C)S(=O)(=O)c2ccccc2)[C@@H](C)CN([C@H](C)CO)C(=O)c2cc(NS(C)(=O)=O)ccc2O1	none
Cn1c(CO)cnc1SCc1ccc(Cl)cc1	PglD inh 26 (no result: rRNA inh HTS, RAD52 inh)
COc1ccc(-c2ccc3c(c2)O[C@@H](CN(C)C(C)=O)[C@H](C)CN([C@@H](C)CO)S3(=O)=O)cc1	none
C[C@H](NC(=O)C[C@H]1CC[C@H](NC(=O)Cc2ccccn2)[C@H](CO)O1)c1ccccc1	none
C[C@H](CO)N1C[C@H](C)[C@H](CN(C)C(=O)C2CCC2)Oc2cc(-c3ccccc3)ccc2S1(=O)=O	none (no result: RAD54 inh, Cneo AK release, PglD inh, RAD52 inh)
C[C@@H]1NC(=O)[C@H](CCC(N)=O)NC(=O)c2cc([N+](=O)[O-])cc(I)c2NCCC[C@@H](C(N)=O)NC1=O	none
COC(=O)c1sc(-c2ccc(Cl)cc2)cc1NC(=O)CSCC(=O)O	rRNA inh HTS -41.5
CCCC#Cc1ccc([C@H]2[C@@H](CO)N3C(=O)CN(C(=O)Nc4cc(F)ccc4F)C[C@@H]23)cc1	none (no result: RAD54 inh, Cneo AK release, PglD inh, RAD52 inh)
O=C(Cc1cccc2ccccc12)NCCOc1ccccc1F	rRNA inh HTS -39
COc1ccc(-c2ccccc2[C@@H]2[C@@H](C#N)N(C(=O)c3cccnc3)[C@@H]2CO)cc1	none (no result: RAD54 inh, Cneo AK release, PglD inh, RAD52 inh)
CC(=O)COc1ccc2c(-c3ccccc3)cc(=O)oc2c1C	rRNA inh HTS -18
S=C(Nc1ccc(Cl)c(Cl)c1)NC1CCCCC1	none (no result: RAD54 inh, Cneo AK release, PglD inh)
C[C@H]1CN([C@@H](C)CO)C(=O)c2cc(-c3ccc(F)cc3)cnc2O[C@@H]1CN(C)C(=O)c1ccccn1	none
O=C1C=C(NCCc2cc(Br)c(O)c(Br)c2)C(=O)c2ncccc21	rRNA inh HTS -27 (no result: RAD54 inh, Cneo AK release, PglD inh)
CN(C)C(=O)[C@H]1[C@H](CO)[C@H]2Cn3c(ccc(C4=CCCCC4)c3=O)[C@H]2N1Cc1ccccn1	none
COc1ccc(S(=O)(=O)N2CCCc3nc(C)c(C)cc32)cc1	rRNA inh HTS -14.7 (no result: RAD54 inh, Cneo AK release, PglD inh)
